Measurements as given in ChEMBL document CHEMBL4118197, “The discovery and preclinical evaluation of BMS-707035, a potent HIV-1 integrase strand transfer inhibitor” (Bioorg Med Chem Lett, 2018).

Columns and labels:
[1] = Aqueous solubility of the compound; assay type: physicochemical
Procedure, shortened: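 Aqueous solubility measured at pH 2.3, 6.1, 7.3 and 8.5, in µg/mL.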

[2] = target: Human immunodeficiency virus type 1 integrase (Human immunodeficiency virus 1, UniProt Q7ZJM1); test: Inhibition of HIV1 integrase strand transfer activity
Chain of Human immunodeficiency virus type 1 integrase (Q7ZJM1 whole entry): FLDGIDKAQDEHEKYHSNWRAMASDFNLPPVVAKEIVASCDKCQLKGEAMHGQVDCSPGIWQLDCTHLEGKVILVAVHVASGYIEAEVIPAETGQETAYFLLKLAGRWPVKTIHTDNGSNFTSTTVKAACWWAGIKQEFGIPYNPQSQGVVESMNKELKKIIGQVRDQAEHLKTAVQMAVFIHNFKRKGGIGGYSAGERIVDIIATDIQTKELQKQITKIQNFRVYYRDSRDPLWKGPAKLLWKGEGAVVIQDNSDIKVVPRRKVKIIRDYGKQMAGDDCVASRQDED

CN(C)S(=O)(=O)c1cc(F)ccc1CNC(=O)c1nc2n(c(=O)c1O)CCCC21CCCC1
solubility [1]: ≤ 5 µg/mL | IC50 [2]: 6 nM
